Assay results from ChEMBL document CHEMBL1641374, “Synthesis of antiproliferative flavones from calycopterin, major flavonoid of Calycopteris floribunda Lamk” (Bioorg Med Chem, 2011).
The source made the active and inactive calls. The calls are words filed in the database; no cut-off is given here.

Tests used:
[1] = Inhibition of sheep brain tubulin polymerization at 2x10'-5 M after 5 mins; parameters: species or system Ovis aries
In short: (§1)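 Sheep brain microtubule proteins were purified by two assembly/disassembly cycles (37 °C/0 °C) in 100 mM MES pH 6.6, 1 mM EGTA, 0.5 mM MgCl2. Polymerization rate was followed by turbidity at 350 nm, with deoxypodophyllotoxin as reference. Compounds were tested at ~2×10^-5 M for % inhibition, with IC50 determined for selected compounds.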

[2] = system: KB; experiment: Cytotoxicity against human KB cells after 72 hrs by MTS assay; format: functional, cell-based
[3] = system: KB; experiment: Cytotoxicity against human KB cells at 10^-6 M after 72 hrs by MTS assay; format: functional
In short: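 KB cells in D-MEM with 10% FCS were seeded at 600 cells/well and dosed 24 h later with flavone at 10^-6 M in DMSO. Controls received DMSO at 1% final. After 72 h, MTS was added for 3 h at 37 °C and A490 read in triplicate. Growth inhibition (%) = (1 − OD treated/OD control)×100.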

[4] = species: Ovis aries; experiment: Inhibition of sheep brain tubulin polymerization after 5 mins; in short: as §1
[5] = system: HL-60; experiment: Induction of apoptosis in human HL60 cells assessed as induction of caspase 3/7 activation at 100 uM; format: functional, cell-based
In short: (§2)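 HL60 cells (20,000/well) were treated 24 and 48 h with compounds in DMSO. Vehicle and doxorubicine served as controls. Fluorescence (ex 360/em 465 nm) was followed over 3 h.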

[6] = system: KB; experiment: Induction of cell cycle arrest in human KB cells assessed as accumulation at subG1 phase at 20 nM after 48 hrs by propidium iodide staining-based flow cytometry (reference value: 1.2%); format: functional
[7] = system: KB; experiment: Induction of cell cycle arrest in human KB cells assessed as accumulation at G0/G1phase at 20 nM after 48 hrs by propidium iodide staining-based flow cytometry (reference value: 66.6%); format: functional
[8] = system: KB; experiment: Induction of cell cycle arrest in human KB cells assessed as accumulation at S phase at 20 nM after 48 hrs by propidium iodide staining-based flow cytometry (reference value: 18.4%); format: functional
[9] = system: KB; experiment: Induction of cell cycle arrest in human KB cells assessed as accumulation at subG1 phase at 20 nM after 24 hrs by propidium iodide staining-based flow cytometry (reference value: 0.7%); format: functional
[10] = system: KB; experiment: Induction of cell cycle arrest in human KB cells assessed as accumulation at G2/M phase at 20 nM after 24 hrs by propidium iodide staining-based flow cytometry (reference value: 19.6%); format: functional
[11] = system: KB; experiment: Induction of cell cycle arrest in human KB cells assessed as accumulation at S phase at 20 nM after 24 hrs by propidium iodide staining-based flow cytometry (reference value: 6.9%); format: functional
[12] = system: KB; experiment: Induction of cell cycle arrest in human KB cells assessed as accumulation at G0/G1phase at 20 nM after 24 hrs by propidium iodide staining-based flow cytometry (reference value: 72.9%); format: functional
[13] = system: KB; experiment: Induction of cell cycle arrest in human KB cells assessed as accumulation at G2/M phase at 20 nM after 48 hrs by propidium iodide staining-based flow cytometry (reference value: 13.8%); format: functional
[14] = system: HL-60; experiment: Induction of apoptosis in human HL60 cells assessed as induction of caspase 3/7 activation at 100 uM relative to control; format: functional; in short: as §2
[15] = system: HL-60; experiment: Induction of apoptosis in human HL60 cells assessed as viable cells at 50 nM after 48 hrs by annexin-V-PE/7-AAD staining (reference value: 97.4%); format: functional; conditions: HL-60, 48 h, read-out: Activity
[16] = system: KB; experiment: Induction of cell cycle arrest in human KB cells assessed as accumulation at G0/G1phase at 50 nM after 24 hrs by propidium iodide staining-based flow cytometry (reference value: 72.9%); format: functional
[17] = system: A549; experiment: Cytotoxicity against human A549 cells after 72 hrs by MTS assay; format: functional, cell-based; conditions: A549, 72 h
[18] = system: K562; experiment: Cytotoxicity against human K562 cells after 72 hrs by MTS assay; format: functional, cell-based; conditions: K562, 72 h
[19] = Cytotoxicity against human MCF7/R cells after 72 hrs by MTS assay; format: functional, cell-based; conditions: MCF7R
[20] = system: HL-60; experiment: Induction of apoptosis in human HL60 cells assessed as early apoptosis cells at 50 nM after24 hrs by annexin-V-PE/7-AAD staining (reference value: 2.6%); format: functional
[21] = system: MIA PaCa-2; experiment: Cytotoxicity against human MIAPaCa2 cells after 72 hrs by MTS assay; format: functional, cell-based; conditions: MIA PaCa-2, 72 h
[22] = system: KB; experiment: Induction of cell cycle arrest in human KB cells assessed as accumulation at G2/M phase at 50 nM after 48 hrs by propidium iodide staining-based flow cytometry (reference value: 13.8%); format: functional
[23] = system: HL-60; experiment: Induction of apoptosis in human HL60 cells assessed as late apoptosis cells at 50 nM after 48 hrs by annexin-V-PE/7-AAD staining (reference value: 0.1%); format: functional
[24] = system: HCT-116; experiment: Cytotoxicity against human HCT116 cells after 72 hrs by MTS assay; format: functional, cell-based; conditions: HCT-116, 72 h
[25] = system: OVCAR-8; experiment: Cytotoxicity against human OVCAR8 cells after 72 hrs by MTS assay; format: functional, cell-based; conditions: OVCAR-8, 72 h
[26] = system: SK-OV-3; experiment: Cytotoxicity against human SKOV3 cells after 72 hrs by MTS assay; format: functional, cell-based; conditions: SK-OV-3, 72 h
[27] = system: HT-29; experiment: Cytotoxicity against human HT-29 cells after 72 hrs by MTS assay; format: functional, cell-based; conditions: HT-29, 72 h
[28] = system: HCT-15; experiment: Cytotoxicity against human HCT15 cells after 72 hrs by MTS assay; format: functional, cell-based; conditions: HCT-15, 72 h
[29] = system: HL-60; experiment: Induction of apoptosis in human HL60 cells assessed as late apoptosis cells at 50 nM after24 hrs by annexin-V-PE/7-AAD staining (reference value: 0.2%); format: functional
[30] = system: PC-3; experiment: Cytotoxicity against human PC3 cells after 72 hrs by MTS assay; format: functional, cell-based; conditions: PC-3, 72 h
[31] = system: SF-268; experiment: Cytotoxicity against human SF268 cells after 72 hrs by MTS assay; format: functional, cell-based; conditions: SF-268, 72 h
[32] = Cytotoxicity against human HL60R cells after 72 hrs by MTS assay; format: functional, cell-based; conditions: HL-60, 72 h
[33] = system: KB; experiment: Induction of cell cycle arrest in human KB cells assessed as accumulation at S phase at 50 nM after 48 hrs by propidium iodide staining-based flow cytometry (reference value: 18.4%); format: functional
[34] = system: KB; experiment: Induction of cell cycle arrest in human KB cells assessed as accumulation at subG1 phase at 50 nM after 48 hrs by propidium iodide staining-based flow cytometry (reference value: 1.2%); format: functional
[35] = system: KB; experiment: Induction of cell cycle arrest in human KB cells assessed as accumulation at G2/M phase at 50 nM after 24 hrs by propidium iodide staining-based flow cytometry (reference value: 19.6%); format: functional
[36] = system: KB; experiment: Induction of cell cycle arrest in human KB cells assessed as accumulation at subG1 phase at 50 nM after 24 hrs by propidium iodide staining-based flow cytometry (reference value: 0.7%); format: functional
[37] = system: KB; experiment: Induction of cell cycle arrest in human KB cells assessed as accumulation at G0/G1phase at 50 nM after 48 hrs by propidium iodide staining-based flow cytometry (reference value: 66.6%); format: functional
[38] = system: HL-60; experiment: Induction of apoptosis in human HL60 cells assessed as viable cells at 50 nM after24 hrs by annexin-V-PE/7-AAD staining (reference value: 97.2%); format: functional; conditions: read-out: Activity
[39] = system: HepG2; experiment: Cytotoxicity against human HepG2 cells after 72 hrs by MTS assay; format: functional, cell-based; conditions: HepG2, 72 h
[40] = system: KB; experiment: Induction of cell cycle arrest in human KB cells assessed as accumulation at S phase at 50 nM after 24 hrs by propidium iodide staining-based flow cytometry (reference value: 6.9%); format: functional
[41] = system: HL-60; experiment: Cytotoxicity against human HL60 cells after 72 hrs by MTS assay; format: functional, cell-based; conditions: HL-60, 72 h
[42] = system: HL-60; experiment: Induction of apoptosis in human HL60 cells assessed as induction of caspase 3/7 activation at 100 nM relative to control; format: functional; in short: as §2

## COc1ccc(-c2oc3c(OC)c(O)c(OC)c(O)c3c(=O)c2OC)cc1N
[1]
  IC50: 85000 nM
[2]
  IC50: 6200 nM

## COc1ccc(-c2oc3c(OC)c(OC)c(OC)c(O)c3c(=O)c2OC)cc1CO
[3]
  Activity: <=13%

## COc1ccc(-c2oc3c(OC)c(OC)c(OC)c(OC)c3c(=O)c2OC)cc1N
[4]
  inhibition: 5%
[3]
  Activity: 17%
[5]
  Activity: inactive

## COc1ccc(/C=C\c2cc(OC)c(OC)c(OC)c2)cc1O [COMBRETASTATIN A4]
[6]
  Activity: 43.5%
[7]
  Activity: 27.4%
[8]
  Activity: 44%
[9]
  Activity: 13.8%
[10]
  Activity: 50.1%
[11]
  Activity: 26.7%
[12]
  Activity: 9.5%
[13]
  Activity: 0.8%

## COc1ccc(-c2oc3c(OC)c(OC)c(OC)c(O)c3c(=O)c2OC)cc1[N+](=O)[O-]
[3]
  Activity: 13%

## COc1c(I)cc(-c2oc3c(OC)c(OC)c(OC)c(O)c3c(=O)c2OC)cc1I
[3]
  Activity: <=13%

## COc1ccc(-c2oc3c(OC)c(OC)c(OC)c(O)c3c(=O)c2OC)cc1-c1cc(-c2oc3c(OC)c(OC)c(OC)c(O)c3c(=O)c2OC)ccc1OC
[3]
  Activity: <=13%

## COc1c(OC)c(O)c2c(=O)c(OC)c(-c3ccc(O)cc3)oc2c1OC [CALYCOPTERIN]
[3]
  Activity: 0%

## COc1ccc(-c2oc3c(OC)c(OC)c(OC)c(N)c3c(=O)c2OC)cc1N
[1]
  IC50: 24000 nM
[3]
  Activity: 78%
[2]
  IC50: 128 nM
[14]
  fold change (FC): 3.6

## COc1ccc(-c2oc3c(OC)c(OC)c(OC)cc3c(=O)c2OC)cc1N
[1]
  IC50: 12000 nM
[3]
  Activity: 84%
[2]
  IC50: 78 nM
[14]
  fold change (FC): 3.1

## COc1ccc(-c2oc3c(OC)c(OC)c(OC)c(O)c3c(=O)c2OC)cc1O
[4]
  inhibition: 3%
[15]
  viability at 0.05 µM: 30.8%
[16]
  Activity: 21.3%
[17]
  IC50: 58 nM
[1]
  IC50: 8900 nM
[3]
  Activity: 96%
[18]
  IC50: 7 nM
[19]
  IC50: 17 nM
[20]
  Activity: 26.7%
[21]
  IC50: 12 nM
[22]
  Activity: 11.8%
[23]
  Activity: 7.2%
[24]
  IC50: 23 nM
[25]
  IC50: 40 nM
[26]
  IC50: 22 nM
[27]
  IC50: 3140 nM
[28]
  IC50: 14 nM
[29]
  Activity: 0.8%
[30]
  IC50: > 1000 nM
[31]
  IC50: 186 nM
[32]
  IC50: 5 nM
[33]
  Activity: 38.6%
[34]
  Activity: 22.2%
[35]
  Activity: 45.3%
[36]
  Activity: 14.9%
[37]
  Activity: 27.4%
[38]
  viability at 0.05 µM: 72.4%
[39]
  IC50: 174 nM
[40]
  Activity: 18.5%
[41]
  IC50: 36 nM
[42]
  fold change (FC): 5.7
